The values below come from publication PMC6733178 (ACS Omega, 2019).

Values after ≈ are worked out from the molar mass of the structure shown.

The subject of experiment [1] is tested Gram-positive strains (S. aureus incl. MRSA, S. epidermidis, B. subtilis). In words: MIC summarised in the text over the tested Gram-positive strains. Format: cell-based.
In experiment [2] the test system is S. aureus ATCC 700699 (Sa99). Briefly: MIC, broth microdilution with resazurin. Format: cell-based, Staphylococcus aureus. As to conditions: for MIC: Staphylococcus aureus, ATCC700699, read-out: MIC Values Sa99. The method in brief: (§1)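 CLSI broth microdilution. Strains were grown overnight at 35 °C on TSA or TSA with 5% sheep blood. Colonies were suspended in 0.9% saline to 0.5 McFarland, then diluted 1:100 in Mueller Hinton broth (about 1 × 10^6 CFU/mL). Test compound (2 mg/mL DMSO stock) was serially diluted 1:2 from 50 µg/mL final. Resazurin was added at 8 µg/mL final, and plates were incubated 35 °C for 20–24 h and read visually. MIC is the lowest concentration without the resazurin colour change. Each plate carried untreated, DMSO and antibiotic controls.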

For experiment [3], the system named is S. epidermidis 700296 (Se). Briefly: MIC, broth microdilution with resazurin. Format: cell-based. As to conditions: Staphylococcus epidermidis, read-out: MIC Values Se. Background: Dilution methods test growth across graded concentrations, often in twofold steps.
Experiment [4] concerns S. aureus ATCC 33591 (Sa91). Briefly: MIC, broth microdilution with resazurin. Format: cell-based, Staphylococcus aureus. To be noted: Staphylococcus aureus, ATCC33591, read-out: MIC Values Sa91. The method in brief: as §1
The subject of experiment [5] is S. aureus BAA-2312 (Sa12). Briefly: MIC, broth microdilution with resazurin. The experiment is classed as cell-based, Staphylococcus aureus. To be noted: Staphylococcus aureus, BAA2312, read-out: MIC Values Sa12. The method in brief: as §1
The subject of experiment [6] is S. aureus ATCC 25923 (Sa). Briefly: MIC, broth microdilution with resazurin. As to conditions: Staphylococcus aureus, ATCC25923, read-out: MIC Values Sa. Format: cell-based, Staphylococcus aureus. The method, boiled down: as §1
Experiment [7] deals with S. aureus ATCC 33592 (Sa92). Briefly: MIC, broth microdilution with resazurin. The experiment is classed as cell-based, Staphylococcus aureus. As to conditions: Staphylococcus aureus, ATCC33592, read-out: MIC Values Sa92. The method in brief:
as §1

The test system of experiment [8] is A. baumannii ATCC 747 (Ab47). In words: MIC, broth microdilution with resazurin. The experiment is classed as cell-based, Acinetobacter baumannii. As to conditions: Acinetobacter baumannii, ATCC747, read-out: MIC Ab47. The method, boiled down:
as §1

The test system of experiment [9] is A. baumannii ATCC 19606 (Type Strain, AB06). In words: MIC, broth microdilution with resazurin. Format: cell-based, Acinetobacter baumannii. To be noted: Acinetobacter baumannii, ATCC19606, read-out: MIC Ab06. The method in brief: as §1

As to “4-[4-[(2-Benzyl-2-phenyl-hydrazino)methyl]-3-(4-fluorophenyl)pyrazol-1-yl]benzoic Acid [Compound 24]”, in experiment [1], the “activity against the tested strains (in words)” value (shortened to “activity”) was “failed to show any significant activity”.

For `O=Cc1cn(-c2ccc(C(=O)O)cc2)nc1-c1cccc(F)c1` [3a, 4-[3-(3-Fluorophenyl)-4-formyl-pyrazol-1-yl]benzoic Acid], in [2] (antibiotic-resistant strain, NA = No Activity), the “MIC Values Sa99” value was “did not show any activity”.

The MIC is the least concentration at which growth counts as inhibited. `CN(/N=C/c1cn(-c2ccc(C(=O)O)cc2)nc1-c1cccc(F)c1)c1ccccc1` [Compound 4, 4-{3-(3-Fluorophenyl)-4-[(E)-(2-methyl-2-phenylhydrazinylidene)methyl]-1H-pyrazol-1-yl}benzoic Acid]: the MIC in experiment [3] was found to be 12.5 µg/mL (≈ 30.2 µM); in [4], 25 µg/mL (≈ 60.3 µM); in [5], 25 µg/mL (≈ 60.3 µM); in experiment [2], 25 µg/mL (≈ 60.3 µM); in experiment [6], 12.5 µg/mL (≈ 30.2 µM); in experiment [7] it was 12.5 µg/mL (≈ 30.2 µM). For the same molecule, the “activity” value in experiment [1] is reported as “moderate growth inhibition”.

As to `O=C(O)c1ccc(-n2cc(/C=N/N(Cc3ccccc3)c3ccccc3)c(-c3cccc(F)c3)n2)cc1` [Compound 6, 4-[4-[(E)-[Benzyl(phenyl)hydrazono]methyl]-3-(3-fluorophenyl)pyrazol-1-yl]benzoic Acid], the MIC in [3], in experiment [4], in experiment [5], in experiment [2], in experiment [6] and in experiment [7] was 1.56 µg/mL (≈ 3.18 µM) throughout.

Regarding `O=C(O)c1ccc(-n2cc(/C=N/Nc3cc(F)ccc3F)c(-c3cccc(F)c3)n2)cc1` [Compound 11, 4-[4-[(E)-[(2,5-Difluorophenyl)hydrazono]methyl]-3-(3-fluorophenyl)pyrazol-1-yl]benzoic Acid], the MIC amounted to 12.5 µg/mL (≈ 28.6 µM) in experiment [3]; 12.5 µg/mL (≈ 28.6 µM) in experiment [4]; 12.5 µg/mL (≈ 28.6 µM) in experiment [5]; 6.25 µg/mL (≈ 14.3 µM) in experiment [2]; 12.5 µg/mL (≈ 28.6 µM) in experiment [6]; 3.12 µg/mL (≈ 7.16 µM) in experiment [7].

Turning to `O=C(O)c1ccc(-n2cc(/C=N/Nc3cccc(Cl)c3F)c(-c3cccc(F)c3)n2)cc1` [Compound 13, 4-[4-[(E)-[(3-Chloro-2-fluorophenyl)hydrazono]methyl]-3-(3-fluorophenyl)pyrazol-1-yl]benzoic Acid], the MIC in [3] amounted to 6.25 µg/mL (≈ 13.8 µM); in experiment [4], 6.25 µg/mL (≈ 13.8 µM); in [5] it was 12.5 µg/mL (≈ 27.6 µM); in [2], 3.12 µg/mL (≈ 6.9 µM); in experiment [6] it was 3.12 µg/mL (≈ 6.9 µM); in [7], 0.78 µg/mL (≈ 1.72 µM). Moreover, the “MIC value as low as” value in experiment [1] (lowest MIC over the tested Gram-positive / MRSA strains) was found to be 0.78 µg/mL (≈ 1.72 µM).

Regarding `O=C(O)c1ccc(-n2cc(/C=N/Nc3c(F)c(F)cc(F)c3F)c(-c3cccc(F)c3)n2)cc1` [Compound 14, 4-[3-(3-Fluorophenyl)-4-[(E)-[(2,3,5,6-tetrafluorophenyl)hydrazono]methyl]pyrazol-1-yl]benzoic Acid], the MIC in experiment [3] amounted to 25 µg/mL (≈ 52.9 µM); in experiment [4], 12.5 µg/mL (≈ 26.5 µM); in experiment [5] it was 12.5 µg/mL (≈ 26.5 µM); in [2], 6.25 µg/mL (≈ 13.2 µM); in experiment [6], 12.5 µg/mL (≈ 26.5 µM); in experiment [7] it was 6.25 µg/mL (≈ 13.2 µM). In addition, in experiment [1], the “activity” value is “moderate activity”.

For `O=C(O)c1ccc(-n2cc(/C=N/Nc3c(F)c(F)c(F)c(F)c3F)c(-c3cccc(F)c3)n2)cc1` [Compound 15, 4-[3-(3-Fluorophenyl)-4-[(E)-[(2,3,4,5,6-pentafluorophenyl)hydrazono]methyl]pyrazol-1-yl]benzoic Acid], the MIC in [3] was 25 µg/mL (≈ 51 µM); in experiment [4], 12.5 µg/mL (≈ 25.5 µM); in experiment [5] it was 12.5 µg/mL (≈ 25.5 µM); in experiment [2], 6.25 µg/mL (≈ 12.7 µM); in experiment [6], 12.5 µg/mL (≈ 25.5 µM); in experiment [7], 3.12 µg/mL (≈ 6.37 µM). Besides, the “activity” value in experiment [1] was “moderate activity”.

As for `O=C(O)c1ccc(-n2cc(/C=N/Nc3ccc(C(F)(F)F)cc3)c(-c3cccc(F)c3)n2)cc1` [Compound 16, 4-[3-(3-Fluorophenyl)-4-[(E)-[[4-(trifluoromethyl)phenyl]hydrazono]methyl]pyrazol-1-yl]benzoic Acid], the MIC was found to be 12.5 µg/mL (≈ 26.7 µM) in experiment [3]; 6.25 µg/mL (≈ 13.3 µM) in experiment [4]; 12.5 µg/mL (≈ 26.7 µM) in experiment [5]; 6.25 µg/mL (≈ 13.3 µM) in [2]; 12.5 µg/mL (≈ 26.7 µM) in [6]; 6.25 µg/mL (≈ 13.3 µM) in [7]. Also, in experiment [1], the “activity” value was “moderate activity”.

As for `O=C(O)c1ccc(N/N=C/c2cn(-c3ccc(C(=O)O)cc3)nc2-c2cccc(F)c2)cc1` [Compound 18, 4-[(2E)-2-[[1-(4-Carboxyphenyl)-3-(3-fluorophenyl)pyrazol-4-yl]methylene]hydrazino]benzoic Acid], the “activity” value in experiment [1] was “completely ceased the activity”.

In the case of `O=C(O)c1ccc(-n2cc(/C=N/n3cnnc3)c(-c3cccc(F)c3)n2)cc1` [Compound 19, 4-[3-(3-Fluorophenyl)-4-[(E)-1,2,4-triazol-4-yliminomethyl]pyrazol-1-yl]benzoic Acid], the “activity” value in experiment [1] is recorded as “completely ceased the activity”.

As to `O=C(O)c1ccc(-n2cc(/C=N/Nc3ccccn3)c(-c3cccc(F)c3)n2)cc1` [Compound 20, 4-[3-(3-Fluorophenyl)-4-{(E)-[2-(pyridin-2-yl)hydrazinylidene]methyl}-1H-pyrazol-1-yl]benzoic Acid], the “activity” value in experiment [1] is on record as “completely ceased the activity”.

For `O=C(O)c1ccc(-n2cc(/C=N/N(Cc3ccccc3)Cc3ccccc3)c(-c3ccc(F)cc3)n2)cc1` [Compound 25, 4-[4-[(E)-(Dibenzylhydrazono)methyl]-3-(4-fluorophenyl)pyrazol-1-yl]benzoic Acid], the MIC in experiment [2] was determined as 6.25 µg/mL (≈ 12.4 µM); in experiment [7] it was 3.12 µg/mL (≈ 6.19 µM).

On to `O=C(O)c1ccc(-n2cc(/C=N/Nc3ccc(F)cc3)c(-c3ccc(F)cc3)n2)cc1` [Compound 26, 4-[3-(4-Fluorophenyl)-4-[(E)-[(4-fluorophenyl)hydrazono]methyl]pyrazol-1-yl]benzoic Acid], for which the MIC was 25 µg/mL (≈ 59.8 µM) in experiment [3]; 25 µg/mL (≈ 59.8 µM) in [4]; over 25 µg/mL in experiment [8]; 25 µg/mL (≈ 59.8 µM) in experiment [5]; 12.5 µg/mL (≈ 29.9 µM) in [2]; 12.5 µg/mL (≈ 29.9 µM) in experiment [6]. The MIC in [9] and in [7] was 12.5 µg/mL (≈ 29.9 µM) in each case. Also, the “activity” value in experiment [1] is “moderate activity”.

`O=C(O)c1ccc(-n2cc(/C=N/Nc3cccc(Br)c3)c(-c3ccc(F)cc3)n2)cc1` [Compound 27, 4-[4-[(E)-[(3-Bromophenyl)hydrazono]methyl]-3-(4-fluorophenyl)pyrazol-1-yl]benzoic Acid]: the MIC was determined as 25 µg/mL (≈ 52.2 µM) in experiment [3]; 12.5 µg/mL (≈ 26.1 µM) in [4]; 25 µg/mL (≈ 52.2 µM) in [8]; 12.5 µg/mL (≈ 26.1 µM) in experiment [5]; 6.25 µg/mL (≈ 13 µM) in experiment [2]; 12.5 µg/mL (≈ 26.1 µM) in experiment [6]. Also, the MIC in [9] was determined as 6.25 µg/mL (≈ 13 µM); in [7], 3.12 µg/mL (≈ 6.52 µM). For the same molecule, in experiment [1], the “activity” value is reported as “moderate activity”.

On to `O=C(O)c1ccc(-n2cc(/C=N/Nc3cc(F)ccc3F)c(-c3ccc(F)cc3)n2)cc1` [Compound 28, 4-[4-[(E)-[(2,5-Difluorophenyl)hydrazono]methyl]-3-(4-fluorophenyl)pyrazol-1-yl]benzoic Acid], for which the MIC came to 12.5 µg/mL (≈ 28.6 µM) in experiment [3]; 25 µg/mL (≈ 57.3 µM) in [4]; 12.5 µg/mL (≈ 28.6 µM) in [5]; 6.25 µg/mL (≈ 14.3 µM) in experiment [2]; 12.5 µg/mL (≈ 28.6 µM) in experiment [6]; 6.25 µg/mL (≈ 14.3 µM) in [7]. The “activity” value in [1] was “moderate activity”.

As to `O=C(O)c1ccc(-n2cc(/C=N/Nc3cccc(Cl)c3F)c(-c3ccc(F)cc3)n2)cc1` [Compound 29, 4-[4-[(E)-[(3-Chloro-2-fluorophenyl)hydrazono]methyl]-3-(4-fluorophenyl)pyrazol-1-yl]benzoic Acid], the MIC in [3] was 12.5 µg/mL (≈ 27.6 µM); in experiment [4], 12.5 µg/mL (≈ 27.6 µM); in experiment [5], 3.12 µg/mL (≈ 6.9 µM); in [2] it was 1.56 µg/mL (≈ 3.44 µM); in experiment [6] it was 6.25 µg/mL (≈ 13.8 µM); in experiment [7], 1.56 µg/mL (≈ 3.44 µM).

On to `N#Cc1ccc(N/N=C/c2cn(-c3ccc(C(=O)O)cc3)nc2-c2ccc(F)cc2)cc1` [Compound 30, 4-[4-[(E)-[(4-Cyanophenyl)hydrazono]methyl]-3-(4-fluorophenyl)pyrazol-1-yl]benzoic Acid], for which the MIC in [8] was 12.5 µg/mL (≈ 29.4 µM); in experiment [2] it was 6.25 µg/mL (≈ 14.7 µM); in experiment [6], 12.5 µg/mL (≈ 29.4 µM); in experiment [9] it was 12.5 µg/mL (≈ 29.4 µM); in experiment [7] it was 12.5 µg/mL (≈ 29.4 µM). Besides, the “activity” value in experiment [1] is given as “moderate activity”.

Regarding `O=C(O)c1ccc(-n2cc(/C=N/Nc3ccc([N+](=O)[O-])cc3)c(-c3ccc(F)cc3)n2)cc1` [Compound 31, 4-[3-(4-Fluorophenyl)-4-{(E)-[2-(4-nitrophenyl)hydrazinylidene]methyl}-1H-pyrazol-1-yl]benzoic Acid], the “activity” value in experiment [1] is “no activity”.
